81 molecules from ChEMBL document CHEMBL1123797, “Antianaphylactic benzophenones and related compounds” (1987) can be followed below.

The Inhibition is the drop in the measured response relative to a control, in per cent.

Format in all cases: functional
The species entered for assay [1] is Cavia porcellus. As to the kind of experiment: Inhibition of histamine release from sensitized guinea pig chopped lung upon antigen challenge at 10 ug/mL. Summed up: (§1)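 Guinea pigs sensitized to ovalbumin; lungs taken 3 weeks later, perfused with Tyrode, chopped into 0.5-mm cubes. 100-mg aliquots in Tyrode were preincubated 5 min at 37 °C, then compound or Tyrode and ovalbumin (5 mg in 0.1 mL) were added. Incubation was 15 min at 37 °C with rocking, and supernatant was bioassayed. Unchallenged control gave spontaneous release. Values are % inhibition, mean of ≥4 samples; Student's t-test.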

The species entered for assay [2] is Cavia porcellus. The assay is described as follows: Inhibition of slow reacting substance of anaphylaxis (SRS-A) release from sensitized guinea pig chopped lung upon antigen challenge at 10 ug/mL. An outline of the steps:
as §1

The species named for assay [3] is Homo sapiens. The assay is described as follows: Inhibition of Histamine mediator release form passively sensitized human lung upon antigen challenge at 10 ug/mL dose. An outline of the steps: (§2)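 Healthy human lung from carcinoma surgery was chopped into 0.5-mm cubes and passively sensitized 18 h at 18 °C with atopic serum from cocksfoot-pollen-allergic patients. Tissue was preincubated 5 min with compound, challenged with pollen extract (0.1 mL, 1000 noon units) and incubated as for guinea pig lung. Supernatant was bioassayed on guinea pig ileum, with mepyramine-treated (0.4 μg/mL) ileum for SRS-A. Values are % inhibition of mediator release.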

Assay [4] is filed under the species Homo sapiens. The assay is described as follows: Inhibition of Slow reacting substance of anaphylaxis (SRS-A) mediator release form passively sensitized human lung upon antigen challenge at 10 ug/mL dose. Summed up: as §2
The species named for assay [5] is Homo sapiens. As to the kind of experiment: Inhibition of Slow reacting substance of anaphylaxis (SRS-A) mediator release form passively sensitized human lung upon antigen challenge at 1 ug/mL dose. Summed up:
as §2

Assay [6] relates to Cavia porcellus. As to the kind of experiment: Mean collapse time after pretreatment with compound and mepyramine divided by mean collapse time of mepyramine-dosed control animals at 50 mg/kg po dose. An outline of the steps:
(§3)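 Modified Herxheimer test in conscious sensitized guinea pigs, 4-5 per group. Compound was given orally at 25, 50 or 100 mg/kg 2 or 4 h before antigen challenge. Some groups also received mepyramine 0.5 mg/kg sc 0.5 h before challenge. D = mean collapse time of treated/untreated controls; M+D = mean collapse time of compound+mepyramine/mepyramine-dosed controls.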

The subject of assay [7] is Cavia porcellus. The assay is described as follows: Mean collapse time after pretreatment with compound divided by mean collapse time of untreated control animals at 50 mg/kg po dose. An outline of the steps:
as §3

With `Cc1ccc(O)c(/C(=N\O)c2ccc(Cl)cc2)c1`, the Inhibition in assay [1] turned out to be 25%; in assay [2] it was 32%.

Take `CCc1ccc(S(C)(=O)=O)c(C(=O)c2ccc(C)cc2)c1`: the Inhibition in assay [2] is 11%.

For the molecule `CCc1ccc(/C(=N/O)c2ccc(Cl)cc2)c(O)c1`, in assay [2], the Inhibition is 0%.

Regarding `CCc1ccc(C(O)c2ccc(F)cc2)c(O)c1` (centres undefined), the Inhibition is 5% in assay [1] and 34% in assay [2].

On to `CCCc1cccc(C(=O)c2ccc(Cl)cc2)c1O`, for which, in assay [2], the Inhibition was 0%.

As to `Cc1cccc(/C(=N/O)c2ccc(Cl)cc2)c1O`, the Inhibition in assay [1] and in assay [2] was 52% in each case.

As for `O=C(c1ccccc1)c1ccccc1O`, in assay [2], the Inhibition was found to be 0%.

Regarding `CCc1cc([S+]([O-])c2ccc(C)cc2)c(O)cc1Cl` (centres undefined), the Inhibition in assay [2] came to 5%.

Regarding `CCc1ccc(C(=O)c2cccc(F)c2)c(O)c1`, in assay [2], the Inhibition is 26%.

For the molecule `CCc1cc(CC)c(O)c(C(=O)c2ccc(Cl)cc2)c1`, the Inhibition turned out to be 9% in assay [1] and 38% in assay [2].

Take `CCc1cccc(C(=O)c2ccc(Cl)cc2)c1O`: the Inhibition in assay [2] is given as 2%.

In the case of `Cc1ccc(C(=O)c2ccc(F)cc2)c(O)c1`, in assay [2], the Inhibition amounted to 10%.

As for `Cc1cccc(C(=O)c2ccc(Cl)cc2)c1O`, the Inhibition in assay [3] is 0%; in assay [4], 100%; in assay [1], 6%; in assay [5], 100%; in assay [2] it was 36%.

As for `CCCc1cccc(C(=O)c2ccccc2)c1O`, the Inhibition in assay [2] is 0%.

Consider `CCc1ccc(O)c(C(=O)c2cccc3ccccc23)c1`, for which the Inhibition in assay [2] was 0%.

With `CCc1ccc(O)c(C(=O)c2ccc(F)cc2)c1`, the Inhibition in assay [2] turned out to be 1%.

In the case of `Cc1ccc(O)c(C(=O)c2ccccc2)c1`, the Inhibition in assay [1] is given as 78%; in assay [2], 39%.

Take `CCc1ccc([S+](C)[O-])c(C(=O)c2ccc(Cl)cc2)c1` (centres undefined): the Inhibition in assay [1] was determined as 1%; in assay [2], 36%.

Consider `CCc1ccc(O)c(C(=O)c2ccc(Br)cc2)c1`, for which the Inhibition in assay [2] stood at 10%.

Consider `CC(=O)c1ccc(O)c(C(=O)c2ccc(Cl)cc2)c1`, for which the Inhibition in assay [1] worked out at 61%; in assay [2], 49%.

Turning to `Cc1ccc(C(=O)c2ccc(Cl)cc2)c(O)c1`, the Inhibition in assay [2] came to 0%.

On to `CCc1ccc(O)c(C(=O)c2cccc(Cl)c2)c1`, for which, in assay [2], the Inhibition worked out at 0%.

In the case of `CCc1cccc(C(=O)c2ccccc2)c1O`, the figures for the Inhibition in assay [1] and in assay [2] were 92% and 37%, respectively.

`Cc1ccc(/C(=N/O)c2ccc(Cl)cc2)c(O)c1`: in assay [2], the Inhibition is 0%.

On to `CCCc1ccc(O)c(/C(=N/O)c2ccc(Cl)cc2)c1`, for which the Inhibition in assay [2] is listed as 8%.

For `CCc1ccc(O)c(/C(=N/O)c2ccc(Cl)c(Cl)c2)c1`, in assay [2], the Inhibition is reported as 2%.

`CCCCc1ccc(O)c(C(=O)c2ccc(Cl)cc2)c1`: in assay [2], the Inhibition was determined as 0%.

For `CCc1ccc(C(=O)c2ccc(Cl)cc2)c(O)c1`, the Inhibition in assay [2] is 8%.

`CCCc1ccc(O)c(C(=O)c2ccc(Cl)cc2)c1`: in assay [2], the Inhibition was found to be 0%.

For `CCc1ccc(OC(C)=O)c(C(=O)c2ccc(Cl)cc2)c1`, the Inhibition in assay [2] came out at 28%.

For the molecule `CCc1ccc(OC(=O)c2ccccc2)c(C(=O)c2ccc(Cl)cc2)c1`, the values for the Inhibition in assay [1] and in assay [2] were 32% and 71%, respectively.

In the case of `CCc1ccc(OC)c(C(=O)c2ccncc2)c1`, in assay [2], the Inhibition amounted to 0%.

On to `C=C(c1ccc(Cl)cc1)c1cc(CC)ccc1O`, for which, in assay [2], the Inhibition amounted to 3%.

Take `CCc1ccc(O)c(C(=O)c2ccco2)c1`: the Inhibition in assay [1] was determined as 0%; in assay [2], 32%.

In the case of `CCc1ccc(O)c(C(O)c2ccccc2)c1` (centres undefined), the Inhibition in assay [1] came out at 7%; in assay [2], 37%.

For `CCc1ccc(C(=O)c2ccc(F)cc2)c(OC(C)=O)c1`, in assay [2], the Inhibition is 9%.

For `CCc1ccc(O)c(C(O)c2ccc(Cl)cc2)c1` (centres undefined), in assay [2], the Inhibition is listed as 5%.

As for `C=C(c1ccccc1)c1cc(CC)ccc1O`, in assay [2], the Inhibition was determined as 24%.

Consider `CCc1ccc(O)c(Cc2ccc(Cl)cc2)c1`, for which the results for the Inhibition in assay [1] and in assay [2] were 17% and 39%, respectively.

For the molecule `CCc1ccc(SC)c(C(O)c2ccc(Cl)cc2)c1` (centres undefined), in assay [2], the Inhibition turned out to be 11%.

Consider `CCc1ccc(O)c(C(=O)c2ccccc2Cl)c1`, for which the Inhibition in assay [2] was 14%.

`CCc1ccc(OC)c(C(O)c2ccc(C)cc2)c1` (centres undefined): in assay [2], the Inhibition is on record as 28%.

For `CCc1ccc(SC)c(C(=O)c2ccc(Cl)cc2)c1`, the Activity in assay [6] is 2.3; in assay [7], 0.6. In addition, the Inhibition in assay [2] is 29%.

In the case of `CCc1ccc(O)c(Sc2ccc(Cl)cc2)c1`, the Inhibition in assay [1] and in assay [2] was 31% each time.

Turning to `CCc1ccc(O)c(C(=O)c2cccc(C#N)c2)c1`, the Inhibition in assay [2] came to 21%.

With `CCc1ccc(OC(C)=O)c(C(=O)c2ccc(C)cc2)c1`, the Inhibition was 9% in assay [1] and 49% in assay [2].

Consider `CCc1ccc(O)c(C(=O)c2ccc(C)cc2)c1`, for which the Inhibition is 53% in assay [1] and 76% in assay [2].

Consider `CCc1ccc(Cc2ccc(F)cc2)c(O)c1`, for which the Inhibition in assay [1] came out at 33%; in assay [2], 34%.

In the case of `CCc1ccc(O)c(C(=O)c2ccncc2)c1`, the Inhibition in assay [2] is 0%.

As to `CCc1ccc(/C(=N/O)c2ccc(F)cc2)c(O)c1`, the Inhibition is on record as 46% in assay [1] and 33% in assay [2].

Consider `C=C(c1ccc(F)cc1)c1ccc(CC)cc1O`, for which the Inhibition in assay [1] is reported as 0%; in assay [2], 32%.

On to `CCc1ccc(O)c(C(=O)c2ccc(C)s2)c1`, for which the Inhibition in assay [2] is reported as 28%.

With `CCc1ccc(O)c(C(=O)c2ccc(Cl)s2)c1`, the Inhibition in assay [2] came out at 21%.

As for `Cc1ccc(O)c(C(=O)c2ccc(Cl)cc2)c1`, the results for the Inhibition in assay [1] and in assay [2] were 0% and 46%, respectively.

With `CCc1ccc(O)c(C(O)c2ccc([N+](=O)[O-])cc2)c1` (centres undefined), the Inhibition is 0% in assay [1] and 33% in assay [2].

On to `Cc1cccc(C(=O)c2ccccc2)c1O`, for which the Inhibition in assay [2] is 0%.

Regarding `CCc1ccc(OC)c(C(OC)c2ccc(Cl)cc2)c1` (centres undefined), the values for the Inhibition in assay [1] and in assay [2] were 22% and 32%, respectively.

Take `CCc1ccc(O)c(C(=O)c2ccc(Cl)c(Cl)c2)c1`: the Inhibition in assay [2] is given as 0%.

`CCc1cccc(/C(=N/O)c2ccccc2)c1O`: the Inhibition in assay [2] is 13%.

`CCc1ccc(O)c(C(=O)c2ccc([N+](=O)[O-])cc2)c1`: in assay [2], the Inhibition is 5%.

For the molecule `CCc1ccc([S+](C)[O-])c(C(=O)c2ccc(F)cc2)c1` (centres undefined), the values for the Inhibition in assay [1] and in assay [2] were 9% and 42%, respectively.

With `CCc1ccc(O)c(/C(=N/O)c2ccc(Cl)cc2Cl)c1`, the Inhibition in assay [2] is 0%.

Consider `CCc1ccc(O)c(C(=O)c2ccc3ccccc3c2)c1`, for which, in assay [2], the Inhibition is recorded as 2%.

With `CCc1ccc(S(C)(=O)=O)c(C(=O)c2ccc(Cl)cc2)c1`, in assay [2], the Inhibition turned out to be 17%.

As for `CCc1ccc(SC)c(C(=O)c2ccccc2)c1`, the Inhibition in assay [1] was 19%; in assay [2], 52%.

`O=C(c1ccc(Cl)cc1)c1ccccc1O`: the Inhibition in assay [2] stood at 0%.

Turning to `CCc1ccc(O)c(Cc2ccc(C)cc2)c1`, in assay [2], the Inhibition is reported as 0%.

With `CCc1ccc(SC)c(C(=O)c2ccc(F)cc2)c1`, the Inhibition in assay [1] was 14%; in assay [2], 31%.

In the case of `CCc1ccc(OC)c(C(=O)c2cc[n+]([O-])cc2)c1`, the Inhibition in assay [2] turned out to be 0%.

Regarding `CCc1ccc(C(=O)O)c(C(=O)c2ccc(Cl)cc2)c1`, the Inhibition in assay [2] amounted to 20%.

Regarding `CCc1ccc(OC)c(C(=O)c2ccccn2)c1`, the Inhibition in assay [2] is 0%.

With `CCc1ccc(O)c(C(=O)c2ccccn2)c1`, the Inhibition in assay [1] is listed as 5%; in assay [2], 30%.

For `CCc1ccc(O)c(Sc2ccccc2)c1`, in assay [2], the Inhibition turned out to be 0%.

Consider `CCc1ccc(O)c(Cc2ccccc2)c1`, for which the Inhibition in assay [1] is on record as 0%; in assay [2] it was 36%. For the same molecule, the Activity in assay [6] worked out at 1.6; in assay [7] it was 3.

For `CCc1ccc(O)c(C(=O)c2cccnc2)c1`, the Inhibition in assay [2] is given as 27%.

For `CCc1ccc(O)c([S+]([O-])c2ccccc2)c1` (centres undefined), the Inhibition in assay [1] and in assay [2] was 36% each time.

Take `CCc1ccc(S(C)(=O)=O)c(C(=O)c2ccc(F)cc2)c1`: the Inhibition in assay [2] was found to be 27%.

Consider `CCc1ccc(S(C)(=O)=O)c(C(=O)c2ccccc2)c1`, for which the Inhibition in assay [1] is listed as 13%; in assay [2], 35%.

Regarding `CCc1ccc(SC)c(C(=O)c2ccc(C)cc2)c1`, the Inhibition in assay [1] is on record as 0%; in assay [2] it was 32%.

Consider `Cc1ccc(O)c(/C(=N/O)c2ccc(Cl)cc2)c1`, for which the Inhibition is on record as 59% in assay [1] and 40% in assay [2].

In the case of `CCc1ccc(O)c(C(=O)c2ccc(Cl)cc2Cl)c1`, the Inhibition in assay [2] is recorded as 0%.
